Active and inactive are the calls of the source. The rule behind the calls is not given here.

One experiment addresses Glucagon receptor (Homo sapiens, UniProt P47871). In words: Agonist activity at human GCGR expressed in HEK293 cells assessed as increase in cAMP accumulation after 20 mins by HTRF assay. The experiment is classed as functional, cell-based. On the technique in general: Changes in cAMP serve as a functional read-out for many G protein-coupled receptors.
For experiment [1], the system named is Mus musculus. The experiment can be described thus: Anorectic activity in overnight fasted ICR mouse assessed as reduction in cumulative food intake at 1000 nmol/kg, ip measured up to 8 hrs post dose.
The test system of experiment [2] is Mus musculus. The experiment can be described thus: Body weight lowering effect in ICR mouse assessed as cumulative changes in body weight at 1000 nmol/kg, ip administered every other day for 2 weeks. The experiment is classed as functional, organism-based.
Experiment [3] has as its system Mus musculus. In words: Antiobesity activity in diet-induced obese C57Bl/6 mouse model assessed as plasma insulin level at 3.48 mg/kg, ip administered every other day for 30 days by ELISA (reference value: 13.33 +/- […]). The class given is functional, organism-based.
Experiment [4] has as its system Mus musculus. In words: Antiobesity activity in diet-induced obese C57Bl/6 mouse model assessed as serum adiponectin level at 3.48 mg/kg, ip administered every other day for 30 days by ELISA (reference value: 8.9 +/- 0.38 ug/ml). The experiment is classed as functional, organism-based. The procedure, abridged: (§1)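 Male C57Bl/6 mice were fed high-fat diet (60% kcal fat) for 12 weeks; DIO mice were ~38 g at 20 weeks. Dosing was i.p. (10 mL/kg in 0.9% saline) every other day at 9 am for 30 days, with saline controls and low-fat-diet lean mice for reference. Insulin, leptin and adiponectin were measured at study end. n=6-8 per group, means ± SD.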
A general note: In an ELISA, binding on a coated surface is turned into a signal by an enzyme label.

In experiment [5] the test system is Mus musculus. In words: Antiobesity activity in diet-induced obese C57Bl/6 mouse model assessed as plasma triglyceride level at 3.48 mg/kg, ip administered every other day for 30 days (reference value: 0.84 +/- […]). The class given is functional, organism-based.
Experiment [6] deals with Mus musculus. In words: Antiobesity activity in diet-induced obese C57Bl/6 mouse model assessed as serum leptin level at 3.48 mg/kg, ip administered every other day for 30 days by ELISA (reference value: 1.9 +/- 0.07 ng/ml). The class given is functional, organism-based. An outline of the steps:
as §1

The test system of experiment [7] is Mus musculus. In words: Antiobesity activity in diet-induced obese C57Bl/6 mouse model assessed as plasma cholesterol level at 3.48 mg/kg, ip administered every other day for 30 days (reference value: 4.33 +/- […]). The class given is functional, organism-based.
Experiment [8] deals with Mus musculus. In words: Anorectic activity in overnight fasted ICR mouse assessed as reduction in cumulative food intake at 1000 nmol/kg, ip measured at <2 hrs post dose. The class given is functional, organism-based.
Experiment [9] has as its system Mus musculus. The experiment can be described thus: Anorectic activity in overnight fasted ICR mouse assessed as reduction in cumulative food intake at 1000 nmol/kg, ip measured at 2 hrs post dose. The class given is functional, organism-based. The procedure, abridged:
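Male ICR mice, 9 weeks old, […], then given a single i.p. dose of 1000 nmol/kg in 0.9% saline; saline-injected controls. Mice were returned to home cages with preweighed food, which was reweighed at 0.5, 1, 2, 4, 8 and 24 h. Readout is cumulative food intake, n=6-8 per group.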

Sequence of Glucagon receptor (P47871 whole entry): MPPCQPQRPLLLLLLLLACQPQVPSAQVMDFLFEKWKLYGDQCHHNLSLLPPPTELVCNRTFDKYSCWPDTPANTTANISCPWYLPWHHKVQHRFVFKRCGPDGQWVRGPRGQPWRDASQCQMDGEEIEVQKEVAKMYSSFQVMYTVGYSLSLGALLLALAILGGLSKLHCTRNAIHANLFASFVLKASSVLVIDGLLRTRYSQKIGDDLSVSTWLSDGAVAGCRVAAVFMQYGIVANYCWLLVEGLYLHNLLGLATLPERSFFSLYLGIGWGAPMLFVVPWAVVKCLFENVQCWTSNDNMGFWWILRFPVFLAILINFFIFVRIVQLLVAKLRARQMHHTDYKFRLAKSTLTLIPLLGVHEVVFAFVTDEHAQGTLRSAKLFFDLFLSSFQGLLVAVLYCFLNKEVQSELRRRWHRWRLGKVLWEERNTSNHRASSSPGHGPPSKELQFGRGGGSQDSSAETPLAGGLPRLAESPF

For `CC[C@H](C)[C@H](NC(=O)[C@H](Cc1ccccc1)NC(=O)[C@H](CCC(=O)O)NC(=O)[C@H](CCCCN)NC(=O)[C@H](C)NC(=O)[C@H](C)NC(=O)[C@H](CCC(N)=O)NC(=O)CNC(=O)[C@H](CCC(=O)O)NC(=O)[C@H](CC(C)C)NC(=O)[C@H](Cc1ccc(O)cc1)NC(=O)[C@H](CO)NC(=O)[C@H](CO)NC(=O)[C@@H](NC(=O)[C@H](CC(=O)O)NC(=O)[C@H](CO)NC(=O)[C@@H](NC(=O)[C@H](Cc1ccccc1)NC(=O)[C@@H](NC(=O)CNC(=O)[C@H](CCC(=O)O)NC(=O)[C@H](C)NC(=O)[C@@H](N)Cc1c[nH]cn1)[C@@H](C)O)[C@@H](C)O)C(C)C)C(=O)N[C@@H](C)C(=O)N[C@@H](Cc1c[nH]c2ccccc12)C(=O)N[C@@H](CC(C)C)C(=O)N[C@H](C(=O)N[C@@H](CCCCN)C(=O)NCC(=O)N[C@@H](CCCN=C(N)N)C(=O)NCC(=O)O)C(C)C`, the EC50 entry on Glucagon receptor was “Not Active”. Further, the outcome in the experiment with Mus musculus [1] was Active. For the same molecule, in the experiment on Mus musculus [2], the result was inactive.
GLUCAGON: the Activity in the experiment with Mus musculus [3] worked out at 8.41 ng/mL; in the experiment with Mus musculus [4], 12.2 µg/mL; in the experiment on Mus musculus [5], 1.19 mmol/L; in the experiment with Mus musculus [6], 1.79 ng/mL; in the experiment with Mus musculus [7] it was 5.08 mmol/L. Moreover, the result in the experiment with Mus musculus [2] and with Mus musculus [9] was inactive. Further, the outcome in the experiment with Mus musculus [8] was Active.

The values above are taken from ChEMBL document CHEMBL4130377 (Eur J Med Chem, 2017).
